Calls of active or inactive are those of the source. The rule behind the calls is not given here.
Columns and labels:
U-937 [1] = assay: Induction of apoptosis in U937 cells at 5 uM by AnnexinV/PI double staining; format: functional
Summary of the method: (§1)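 U937 cells exposed 48 h at 1 or 5 µM; apoptosis read by Annexin V/propidium iodide double staining and FACS.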

Histone deacetylase HD2 = target: T1, Histone deacetylase HD2 (Zea mays, UniProt Q94F81); assay: Inhibition of maize HD2
T1 sequence (Q94F81 whole entry): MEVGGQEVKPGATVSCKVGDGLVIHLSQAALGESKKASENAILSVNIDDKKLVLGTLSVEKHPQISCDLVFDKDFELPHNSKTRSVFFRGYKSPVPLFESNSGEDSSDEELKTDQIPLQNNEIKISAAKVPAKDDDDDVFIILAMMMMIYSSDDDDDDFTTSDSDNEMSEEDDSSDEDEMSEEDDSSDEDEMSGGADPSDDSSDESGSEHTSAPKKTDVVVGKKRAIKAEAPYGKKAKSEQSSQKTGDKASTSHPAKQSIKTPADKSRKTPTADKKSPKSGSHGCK

Histone deacetylase HD1B = Histone deacetylase HD1B (Zea mays, UniProt Q9ZTP8); assay: Inhibition of maize HD1B
Sequence of Histone deacetylase HD1B (Q9ZTP8 whole entry): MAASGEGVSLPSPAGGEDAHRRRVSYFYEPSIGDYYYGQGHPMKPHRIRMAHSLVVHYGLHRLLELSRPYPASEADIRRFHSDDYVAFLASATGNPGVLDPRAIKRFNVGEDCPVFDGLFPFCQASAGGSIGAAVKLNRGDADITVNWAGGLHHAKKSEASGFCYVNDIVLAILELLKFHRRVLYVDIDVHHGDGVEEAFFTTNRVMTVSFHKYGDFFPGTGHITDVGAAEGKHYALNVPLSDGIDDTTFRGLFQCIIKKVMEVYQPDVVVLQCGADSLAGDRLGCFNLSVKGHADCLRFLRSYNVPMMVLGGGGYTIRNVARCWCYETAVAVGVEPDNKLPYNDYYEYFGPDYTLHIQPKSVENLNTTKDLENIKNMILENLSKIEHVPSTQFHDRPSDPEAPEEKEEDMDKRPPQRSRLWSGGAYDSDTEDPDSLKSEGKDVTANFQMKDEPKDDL

U-937 [2] = assay: Cell cycle arrest in U937 cells by accumulation at G1 phase at 1 uM after 24 hrs; format: functional, cell-based; conditions: Homo sapiens
Summary of the method: (§2)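 U937 cells (RPMI, 10% FCS, kept at 200 000 cells/mL) treated 24 h at 1 or 5 µM (DMSO stocks); 2.5 × 10^5 cells resuspended in hypotonic buffer (0.1% Triton X-100, 0.1% sodium citrate, 50 µg/mL PI, RNAse A), 30 min dark; DNA content by flow cytometry; experiments performed three times.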

Histone deacetylase 1 = Histone deacetylase 1 (Mus musculus, UniProt O09106); assay: Inhibition of mouse HDAC1
Sequence of Histone deacetylase 1 (O09106 whole entry): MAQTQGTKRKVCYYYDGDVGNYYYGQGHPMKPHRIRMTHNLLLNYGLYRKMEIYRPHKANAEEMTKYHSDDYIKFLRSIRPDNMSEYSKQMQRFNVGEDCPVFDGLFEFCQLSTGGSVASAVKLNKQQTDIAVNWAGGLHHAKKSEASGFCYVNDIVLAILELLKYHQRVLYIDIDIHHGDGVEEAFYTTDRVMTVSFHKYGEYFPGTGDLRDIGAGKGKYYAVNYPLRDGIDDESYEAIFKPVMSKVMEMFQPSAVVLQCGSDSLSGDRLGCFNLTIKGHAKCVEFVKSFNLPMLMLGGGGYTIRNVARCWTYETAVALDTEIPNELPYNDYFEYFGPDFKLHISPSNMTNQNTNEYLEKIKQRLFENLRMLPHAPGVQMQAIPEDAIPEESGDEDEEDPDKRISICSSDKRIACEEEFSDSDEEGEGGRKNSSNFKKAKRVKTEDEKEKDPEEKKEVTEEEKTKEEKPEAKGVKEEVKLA

U-937 [3] = assay: Induction of granulocytic differentiation of U937 cells measured as CD11c expression level after 48 hrs at 5 uM; format: functional, Homo sapiens
Summary of the method: (§3)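 Granulocytic differentiation: U937 cells treated 48 h at 1 or 5 µM, stained with PE-conjugated anti-CD11c (PE mouse IgG1 control) 30 min at 4 °C in dark, resuspended in PBS with PI 0.25 µg/mL; FACS, PI-positive cells excluded; percent CD11c-positive PI-negative cells reported.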

U-937 [4] = assay: Induction of H3 histone acetylation in U937 cells by Western blot analysis at 5 uM; format: functional, cell-based; conditions: Homo sapiens
U-937 [5] = assay: Cell cycle arrest in U937 cells by accumulation at G1 phase at 5 uM after 24 hrs; format: functional, cell-based; conditions: Homo sapiens; summary of the method: as §2
U-937 [6] = assay: Antiproliferative activity against U937 cells at 5 uM; format: functional, cell-based; conditions: Homo sapiens
Summary of the method: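 U937 cells seeded at 200 000 cells/mL in RPMI/10% FCS with vehicle or inhibitor at 5 µM; living cells counted every 24 h by Trypan Blue exclusion; data plotted after three days; triplicate.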

[7] = target: Histone deacetylase 1 (Homo sapiens) (UniProt Q13547); assay: Inhibition of HDAC1 in U937 cell at 5 uM; conditions: U-937
Sequence of Histone deacetylase 1 (Homo sapiens) (Q13547 whole entry): as the sequence (O09106 whole entry) above, with K8R, E399D, D424E counted along it
Summary of the method: (§4)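 HDAC1 immunoprecipitated overnight at 4 °C from U937 lysates (1000 µg extract, anti-HDAC1; IgG negative control); 10 µL IP incubated overnight at 37 °C with 120 000 CPM [3H]acetyl-histone H4 peptide on streptavidin beads in HDAC buffer ± inhibitor (5 µM); released radioactivity by scintillation counting; quadruplicate.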

[8] = target: Histone deacetylase 4 (Homo sapiens) (UniProt P56524); assay: Inhibition of HDAC4 in ZR75.1 cell at 5 uM; conditions: ZR-75-1
Sequence of Histone deacetylase 4 (Homo sapiens) (P56524 whole entry): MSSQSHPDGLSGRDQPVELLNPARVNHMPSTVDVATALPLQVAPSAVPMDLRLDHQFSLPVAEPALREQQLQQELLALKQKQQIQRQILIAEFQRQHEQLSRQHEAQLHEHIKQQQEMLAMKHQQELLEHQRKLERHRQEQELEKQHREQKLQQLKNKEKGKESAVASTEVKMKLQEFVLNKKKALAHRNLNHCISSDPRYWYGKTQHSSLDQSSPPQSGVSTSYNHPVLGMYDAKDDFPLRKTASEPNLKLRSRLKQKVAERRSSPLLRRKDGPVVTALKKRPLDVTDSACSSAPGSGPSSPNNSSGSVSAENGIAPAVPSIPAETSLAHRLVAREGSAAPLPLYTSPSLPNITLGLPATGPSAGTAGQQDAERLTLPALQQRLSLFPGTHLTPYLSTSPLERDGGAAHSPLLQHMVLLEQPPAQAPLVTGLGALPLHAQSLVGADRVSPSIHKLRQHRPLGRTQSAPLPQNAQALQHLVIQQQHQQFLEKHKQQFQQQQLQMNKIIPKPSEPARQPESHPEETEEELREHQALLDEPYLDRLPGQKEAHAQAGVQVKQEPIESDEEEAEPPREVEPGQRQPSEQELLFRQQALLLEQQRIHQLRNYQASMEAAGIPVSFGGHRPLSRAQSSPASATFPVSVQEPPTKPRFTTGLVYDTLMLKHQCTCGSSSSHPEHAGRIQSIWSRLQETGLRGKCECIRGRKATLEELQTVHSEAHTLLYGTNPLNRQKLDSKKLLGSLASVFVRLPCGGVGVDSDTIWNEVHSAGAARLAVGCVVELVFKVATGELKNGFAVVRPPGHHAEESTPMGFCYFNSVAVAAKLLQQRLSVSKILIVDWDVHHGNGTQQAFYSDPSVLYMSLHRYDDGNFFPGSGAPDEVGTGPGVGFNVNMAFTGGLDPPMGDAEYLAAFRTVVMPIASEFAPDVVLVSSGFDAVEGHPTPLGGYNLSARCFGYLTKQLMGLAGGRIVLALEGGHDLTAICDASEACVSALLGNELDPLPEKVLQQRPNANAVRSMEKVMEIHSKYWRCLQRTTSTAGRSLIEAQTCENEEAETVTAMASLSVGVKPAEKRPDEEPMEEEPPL
Summary of the method: as §4, with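 “HDAC4” for “HDAC1”, “ZR-75.1 breast cancer” for “U937”, “anti-HDAC4;” for “anti-HDAC1;”, “µM);” for “µM); released radioactivity by”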

U-937 [9] = assay: Induction of alpha-tubulin acetylation in U937 cells by Western blot analysis; format: functional, cell-based; conditions: Homo sapiens
Summary of the method: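 Western blot of U937 total protein extracts (25 µg) on 10% polyacrylamide gel, probed for acetylated alpha-tubulin (1:500); total ERKs used as loading control.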

Zea mays [10] = assay: Selectivity for HD1A class II HDAC over HD1B class I HDAC
[11] = target: T2, Histone deacetylase HD2 (Zea mays) (UniProt Q94F81); assay: Inhibition of maize HD2 at 20.9 uM
T2 sequence (whole entry): T1 sequence (Q94F81 whole entry)

Zea mays [12] = assay: Inhibition of maize HD1A at 20.9 uM
[13] = target: Histone deacetylase HD1B (Zea mays) (UniProt Q9ZTP8); assay: Inhibition of maize HD1B at 20.9 uM
Sequence of Histone deacetylase HD1B (Zea mays) (Q9ZTP8 as listed by the source): as the sequence (Q9ZTP8 whole entry) above

U-937 [14] = assay: Induction of apoptosis in U937 cells at 1 uM by AnnexinV/PI double satining; format: functional, Homo sapiens; summary of the method: as §1
U-937 [15] = assay: Induction of granulocytic differentiation of U937 cells measured as CD11c expression level after 48 hrs at 1 uM; format: functional, Homo sapiens; summary of the method: as §3
U-937 [16] = assay: Cell cycle arrest in U937 cells by accumulation at S/G2/M phase at 5 uM after 24 hrs; conditions: Homo sapiens

IC50 (Histone deacetylase HD2) [nM] | IC50 (Histone deacetylase HD1B) [nM] | Structure (SMILES) | also measured
17 | 64 | O=C(/C=C/c1cccc(CSc2nc(O)cc(-c3ccccc3)n2)c1)NO | Activity (U-937 [2]): Active; Activity (U-937 [1]; Homo sapiens): inactive; IC50 (Histone deacetylase 1): 57 nM; Activity (U-937 [3]): 33%; Activity (U-937 [4]): Active; Activity (U-937 [5]): Active; Activity (U-937 [6]): Active
41 | 42 | O=C(/C=C/c1cccc(CSc2nc(O)cc(Cc3ccccc3)n2)c1)NO | Activity (U-937 [14]): 8%; Activity (U-937 [1]; Homo sapiens): inactive; IC50 (Histone deacetylase 1): 90 nM
23 | 112 | O=C(/C=C/c1ccc(CSc2nc(O)cc(-c3ccccc3)n2)cc1)NO | Activity (U-937 [14]): 8.8%; Activity (U-937 [1]; Homo sapiens): inactive; IC50 (Histone deacetylase 1): 34 nM; inhibition [7]: 94%; inhibition [8]: 14%; Activity (U-937 [15]): 42.5%; Activity (U-937 [3]): 46%; Activity (U-937 [4]): Active; Activity (U-937 [5]): Active; Activity (U-937 [6]): Active
367 | 780 | O=C(/C=C/c1ccccc1CSc1nc(O)cc(-c2ccccc2)n1)NO | 
37 | 60 | O=C(CCSc1nc(O)cc(CCc2ccccc2)n1)NO | 
760 | 1060 | O=C(/C=C/c1ccccc1CSc1nc(O)cc(Cc2ccccc2)n1)NO | 
41000 | 96000 | O=C(/C=C/Sc1nc(O)cc(CCc2ccccc2)n1)NO | 
205 | 170 | O=C(CCCSc1nc(O)cc(CCc2ccccc2)n1)NO | 
80 | 73 | O=C(/C=C/c1ccc(CSc2nc(O)cc(Cc3ccccc3)n2)cc1)NO | Activity (U-937 [1]; Homo sapiens): inactive; IC50 (Histone deacetylase 1): 110 nM; Activity (U-937 [15]): 30%; Activity (U-937 [3]): 33%

More lines, now with the values behind:

Structure (SMILES) | IC50 (Histone deacetylase HD2) [nM] | IC50 (Histone deacetylase HD1B) [nM] | also measured
O=C(CCCCCSc1nc(O)cc(C(c2ccccc2)c2ccccc2)n1)NO |  |  | Activity (U-937 [1]; Homo sapiens): inactive
O=C(CCCCCSc1nc(C2(c3ccccc3)CC2)cc(=O)[nH]1)NO | 62 | 47 | 
O=C(CCCCSc1nc(-c2ccccc2)cc(=O)[nH]1)NO | 8 | 10 | Activity (U-937 [1]; Homo sapiens): inactive; IC50 (Histone deacetylase 1): 40 nM; inhibition [7]: 46%; inhibition [8]: 0%; Activity (U-937 [4]): Active; Activity (U-937 [9]): Active
O=C(CCCCCCCSc1nc(CCc2ccccc2)cc(=O)[nH]1)NO | 90 | 62 | 
O=C(CCCCCCSc1nc(O)cc(-c2ccccc2)n1)NO |  |  | Selectivity ratio (Zea mays [10]): > 3
O=C(CCCCCCSc1nc(CCc2ccccc2)cc(=O)[nH]1)NO | 83 | 62 | 
O=C(/C=C/Sc1nc(O)cc(-c2ccccc2)n1)NO |  |  | inhibition [11]: 0%; inhibition (Zea mays [12]): 0%; inhibition [13]: 0%
O=C(CCCCCSc1nc(-c2ccccc2)cc(=O)[nH]1)NO |  | 19 | Selectivity ratio (Zea mays [10]): > 3
COC(c1ccccc1)c1cc(O)nc(SCCCCCC(=O)NO)n1 (stereo not drawn) | 82 | 79 | 
O=C(CCCCCCC(=O)Nc1ccccc1)NO [VORINOSTAT] |  |  | Activity (U-937 [1]): 98%; Activity (U-937 [15]): 48%; Activity (U-937 [3]): 32%; Activity (U-937 [16]): Active
CC(/C=C/C(=O)NO)=C\[C@@H](C)C(=O)c1ccc(N(C)C)cc1 [TRICHOSTATIN] |  | 0.4 | 
O=C(CCCCCSc1nc(Cc2ccccc2)cc(=O)[nH]1)NO |  | 18 | Activity (U-937 [1]; Homo sapiens): inactive; IC50 (Histone deacetylase 1): 103 nM; Activity (U-937 [3]): 30%
CCC(c1ccccc1)c1cc(=O)[nH]c(SCCCCCC(=O)NO)n1 (stereo not drawn) | 32 | 31 | 
O=C(CCCCCCCSc1nc(O)cc(-c2ccccc2)n1)NO |  |  | Selectivity ratio (Zea mays [10]): > 3
CC(c1ccccc1)c1cc(=O)[nH]c(SCCCCCC(=O)NO)n1 (stereo not drawn) | 9 | 92 | IC50 (Histone deacetylase 1): 121 nM
O=C(CCCSc1nc(O)cc(-c2ccccc2)n1)NO | 27 | 31 | 
O=C(CCCCCCCSc1nc(-c2ccccc2)cc(=O)[nH]1)NO | 42 | 89 | 
O=C(CCCCCSc1nc(C(c2ccccc2)c2ccccc2)cc(=O)[nH]1)NO | 52 | 58 | 
O=C(CCCCSc1nc(O)cc(CCc2ccccc2)n1)NO |  |  | Selectivity ratio (Zea mays [10]): > 3
O=C(CCCCCCSc1nc(-c2ccccc2)cc(=O)[nH]1)NO | 38 | 48 | 
O=C(CCCCSc1nc(CCc2ccccc2)cc(=O)[nH]1)NO | 40 | 46 | 
O=C(CCSc1nc(-c2ccccc2)cc(=O)[nH]1)NO | 822 | 890 | 

— ChEMBL document CHEMBL1137389, “Synthesis and biological properties of novel, uracil-containing histone deacetylase inhibitors” (J Med Chem, 2006)
